LMPTP block: LMPTP (human) inhibition | P24666 | recombinant LMPTP-A, OMFP fluorogenic substrate, fluorescence intensity | inhibition, % at 20 µM | 360,000 tested, 0.22% active;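 active = compounds that cut the enzyme signal by at least half of the control window in the single-dose screen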;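 note: plate controls were DMSO wells with enzyme plus substrate for no effect and substrate without enzyme for full effect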
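Test system: LMPTP-A phosphatase enzyme. Amount: LMPTP-A at 0.625 nM final in the reaction. Reagent: OMFP substrate, 400 µM final. Times: 50 min at room temperature. Signal: endpoint fluorescence intensity from OMFP dephosphorylation. Read-out basis: % inhibition. Benchmarks: no-enzyme and uninhibited controls.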
STEP inh: inhibitors of human striatal-enriched phosphatase STEP; P54829; recombinant STEP, OMFP fluorogenic substrate, fluorescence; inhibition, % at 20 µM; 360,000 tested, 0.25% active; AID 588621;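 active = inhibition at 20 µM, scaled per plate between control wells, above about 37%, limit read from the data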;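 note: 0% = DMSO with enzyme and substrate and 100% = substrate only without enzyme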
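Material: STEP (striatal-enriched tyrosine phosphatase) enzyme, cell-free; Compound dosing: 20 µM single dose in 1% DMSO; Technique: fluorescence read at 480 nm ex / 540 nm em; Times: reaction 20 min, ambient temperature; Medium: 50 mM Bis-Tris pH 6.0 with 2.5 mM DTT and 0.005% Tween 20; Also added: OMFP at 25 µM.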
DNMT1 inh: inhibitors of human DNMT1 | inhibition (reported as % activation of signal), % at 10 µM | P26358 | 360,000 tested, 0.83% active | DNMT1 molecular beacon, Hinp1I cleavage, fluorescence; in the data active = inhibition above about 50%
Target sequence (P26358 504-1616 limits assumed): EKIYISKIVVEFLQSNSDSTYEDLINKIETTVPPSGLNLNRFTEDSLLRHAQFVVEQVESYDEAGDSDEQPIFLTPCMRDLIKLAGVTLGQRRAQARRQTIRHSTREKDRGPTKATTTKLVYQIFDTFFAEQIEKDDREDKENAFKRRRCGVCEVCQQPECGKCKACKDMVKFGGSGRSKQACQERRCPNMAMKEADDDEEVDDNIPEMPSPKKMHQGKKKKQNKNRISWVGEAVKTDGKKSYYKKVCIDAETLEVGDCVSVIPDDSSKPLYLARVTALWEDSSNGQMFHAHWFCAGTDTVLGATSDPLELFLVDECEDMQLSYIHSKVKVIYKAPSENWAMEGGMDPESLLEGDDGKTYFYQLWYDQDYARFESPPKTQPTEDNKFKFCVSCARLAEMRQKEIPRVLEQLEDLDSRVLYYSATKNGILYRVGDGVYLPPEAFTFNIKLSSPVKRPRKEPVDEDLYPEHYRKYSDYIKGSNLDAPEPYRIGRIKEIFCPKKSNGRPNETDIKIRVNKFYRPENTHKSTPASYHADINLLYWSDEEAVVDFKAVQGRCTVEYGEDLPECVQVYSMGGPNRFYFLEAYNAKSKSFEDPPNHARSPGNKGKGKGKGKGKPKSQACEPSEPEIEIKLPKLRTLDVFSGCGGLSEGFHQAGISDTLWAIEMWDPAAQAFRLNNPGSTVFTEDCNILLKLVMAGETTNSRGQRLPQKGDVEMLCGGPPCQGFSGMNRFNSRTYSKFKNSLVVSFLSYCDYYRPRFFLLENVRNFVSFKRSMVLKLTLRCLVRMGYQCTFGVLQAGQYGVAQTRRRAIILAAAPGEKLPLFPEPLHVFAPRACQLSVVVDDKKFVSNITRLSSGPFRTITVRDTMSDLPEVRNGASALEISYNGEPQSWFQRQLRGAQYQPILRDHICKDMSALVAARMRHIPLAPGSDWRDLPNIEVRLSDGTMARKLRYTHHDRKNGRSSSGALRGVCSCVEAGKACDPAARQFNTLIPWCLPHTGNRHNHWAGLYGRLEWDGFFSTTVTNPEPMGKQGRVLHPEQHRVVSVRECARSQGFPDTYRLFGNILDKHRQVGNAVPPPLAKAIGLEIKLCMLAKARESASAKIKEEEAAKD
Scp1 inh: inhibitors of human Scp-1 phosphatase | Q9GZU7 | Recombinant Scp1, phosphopeptide, malachite green phosphate absorbance | inhibition, % at 20 µM | 340,000 tested, 0.88% active | AID 493091;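 active = inhibition above about 50% at 20 µM, limit read from the data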;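 note: plate controls were DMSO wells with enzyme for no effect and wells lacking enzyme for full effect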
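Test system: SCP-1 catalytic domain; Buffer or medium: Acidic Tris acetate buffer with magnesium and detergent; Also added: Phosphorylated 17-residue peptide substrate; Compound: single 20 µM dose, 1% DMSO; Schedule: enzyme reaction 45 min at room temperature, colour 5 min, stabilisation 30 min; Signal: Phosphate-binding colour reagent, absorbance read at 630 nm.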
SUMO1 PPI mod: modulators of human SUMO1-mediated protein-protein interactions; SUMO1 binding to a labelled peptide, TR-FRET, 1 h; inhibition, % at 20 µM; 360,000 tested, 0.33% active; AID 602429; in the data active = inhibition above about 37%
Scp-1 conf: confirmation of human Scp-1 phosphatase inhibitors. shares compounds with Scp1 inh. recombinant SCP-1 catalytic domain, phosphate release, malachite green absorbance. 2,500 tested, 61% active. inhibition, % at 20 µM;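 note: plate controls were DMSO with enzyme for no effect and buffer wells lacking enzyme for full effect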
Scp-1 MG ctr: interferes with malachite green readout, flagging false Scp-1 hits; 2,500 tested, under 10 active; apparent inhibition (interference), % at 20 µM; shares compounds with Scp1 inh; Colorimetric interference counterscreen, malachite green absorbance 630 nm;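 note: compounds added after enzyme reaction finished so only phosphate colour detection is probed; plate controls were DMSO wells with completed Scp-1 reaction for no effect and substrate wells lacking enzyme for full effect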
Scp-1 Tm shift: validation of human Scp-1 inhibitors by thermal shift binding; shares compounds with Scp1 inh; Recombinant SCP1, Sypro Orange thermal shift Tm; thermal shift relative to vanadate control, % at 40 µM; 1,500 tested, 25% active; AID 540329;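 active = substances whose mean melting-temperature shift, as a percentage of the reference inhibitor's shift, reaches about 5.3%, limit read from the data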;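 note: 0% = Tm of DMSO wells and 100% = Tm with sodium orthovanadate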
Beacon interf DR: counter-screen for DNMT1 inhibitors: spectral interference, dose response. AID 602382. molecular beacon fluorescence. 200 tested, under 10 active. shares compounds with DNMT1 inh. IC50, µM; call rule not given here
DNMT1 inh conf: confirmation of human DNMT1 inhibitors; inhibition, % at 10 µM; 2,300 tested, 8% active; shares compounds with DNMT1 inh; DNMT1 molecular beacon HinP1I cleavage, fluorescence;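 active = average inhibition of at least 30% in the single-concentration confirmation test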
DNMT1 interf: shows spectral interference in the DNMT1 beacon assay. DNMT1 molecular beacon spectral interference counterscreen, fluorescence 485/520. shares compounds with DNMT1 inh. 2,300 tested, 1% active. activation (fluorescence interference), % at 10 µM;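 active = activation of at least 30% at 10 µM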;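 note: DNMT1 catalytic domain with a HinP1I cleavage step and a FAM/dabcyl DNA beacon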
An asterisk follows results filed as active; . = no result given; ! = repeats disagree. Sampled rows, rich in hits. Any-hit rate of the full collection: about 1.8%.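 Rule for the calls, unless noted: active = inhibition of at least 30% at 20 µM; inactive = the rest.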

SMILES	LMPTP block	STEP inh	DNMT1 inh	Scp1 inh	SUMO1 PPI mod	Scp-1 conf	Scp-1 MG ctr	Scp-1 Tm shift	others
Cc1ccc(S(=O)(=O)Cc2ccc(C(=O)N3CCC4(CC3)OCCO4)o2)cc1	-0.8	4.2	58.4*	57.5*	-0.5	51.9*	-7.9	1.4	DNMT1 inh conf=1.4;DNMT1 interf=2.8
CN1CCc2cc3c(c4c2C1Cc1ccccc1-4)OCO3 (centres undefined)	8.9	2.2	59.2*	5.5	-9.7	.	.	.
CCCCn1c(N)c(C(=O)OCCOC)c2nc3ccccc3nc21	-0.9	-1.8	-13.0	2.3	-3.2	.	.	.
O=C1CNC(c2ccccc2Cl)c2cc(Br)ccc2N1 (centres undefined)	4.2	3.0	-2.3	-11.7	-1.7	.	.	.
CC[C@H]1CN2CCC1C[C@@H]2[C@@H](O)c1ccnc2ccc(OC)cc12 (some centres undefined)	0.5	0.5	2.4	4.8	2.0	.	.	.
CC[N+]12CCC(CC1)C(=C(c1ccccc1)c1ccccc1)C2	-1.5	-1.5	4.4	9.5	0.6	.	.	.
COc1ccc(CNCCc2ccc(Cl)cc2)c(OC)c1OC	-1.0	1.9	3.3	1.3	4.0	.	.	.
Cc1cc(/C=C2\C(=O)NC(=O)N(Cc3ccccc3)C2=O)c(C)n1-c1ccc(Cl)c(C(=O)O)c1	16.4	83.7*	103.2*	72.2*	32.3	60.4*	-19.4	8.7*	Beacon interf DR=>99;DNMT1 inh conf=72.5*;DNMT1 interf=-1.3
Cc1cc(C)c(N=Cc2c(O)[nH]c(=O)[nH]c2=O)c(C)c1	-0.9	-2.9	-2.9	-5.7	8.3	.	.	.
COCCCn1c(N)c(C(=O)Nc2ccccc2)c2nc3ccccc3nc21	3.6	-1.9	-29.6	-9.8	-4.0	.	.	.
C[C@]12CCC3C(CC[C@H]4C[C@@H](O)CC[C@]34C)[C@H]1C=CC2=O (some centres undefined)	0.9	-2.1	0.7	55.9*	1.4	-18.1	-17.8	.
C=CCn1c(O)c(C(C)=NCCN2CCN(C(=S)NC)CC2)c(=O)[nH]c1=O	-4.4	-0.1	0.0	-10.8	-1.8	.	.	.
Cn1c[n+](C)cc1C(O)c1ccccc1 (centres undefined)	-0.8	-2.2	-0.9	92.2*!	-0.2	84.3*	-10.9	-1.3
C[C@]12CCC3[C@@H](CC[C@@H]4C[C@H](O)CC[C@]34C)[C@@H]1CCC2=O (some centres undefined)	-1.2	3.0	4.3	-3.5	3.3	.	.	.
C#C[C@]1(O)CC[C@H]2[C@@H]3CCC4=Cc5nc6nc7ccccc7n6cc5C[C@]4(C)[C@H]3CC[C@@]21C	7.9	2.5	-3.8	14.0	-12.2	.	.	.
CCOc1ccccc1N=C1SCCCN1C	0.1	0.5	1.7	54.7*	-1.0	66.6*	-11.5	-6.8
COc1ccc2c(c1)C1(C)CCN(C)CC(C1)C2O (centres undefined)	-0.8	-1.4	9.2	.	-0.4	.	.	.
COc1ccc(C2(c3cccc(O)c3OC)CCN(C(C)=O)CC2)cc1O	-1.4	-1.7	1.5	-2.3	3.0	.	.	.
CC(C)N1C(=O)CC2(CC[N+](C)(CCOC(=O)C(O)(c3ccccc3)c3ccccc3)CC2)C1=O (centres undefined)	-0.6	-2.1	1.8	69.9*	0.6	101.5*	-4.6	-19.1
CCOC(=O)c1c(N)n(CCN2CCCCC2)c2nc3ccccc3nc12	0.8	0.0	-7.1	-6.6	-5.8	.	.	.
COC(=O)CC1(CC(=O)OC)C(=O)N(c2ccccc2)C(=O)N(c2ccccc2)C1=O	-0.5	1.4	4.5	-5.9	1.8	.	.	.
Cn1cccc1/C=C1\C(=O)NC(=O)N(Cc2ccco2)C1=O	41.4	56.2*	104.0*	79.8*	15.1	45.0*	-23.2	8.1*	DNMT1 inh conf=19.5;DNMT1 interf=1.7
CCCCCC(=O)N[C@@H](c1ccccc1)[C@@H](O)C(=O)O[C@H]1C[C@@]2(O)[C@@H](OC(=O)c3ccccc3)C3[C@](C)(C(=O)[C@H](O)C(=C1C)C2(C)C)[C@@H](OC1OCC(O)C(O)C1O)C[C@H]1OC[C@@]31OC(C)=O (some centres undefined)	-0.3	-1.0	-0.6	-12.8	24.9	-14.2	-8.5	.
Nc1cc(C(=O)Nc2ccc(Cl)cc2)ccc1N1CC2CC(C1)c1cccc(=O)n1C2 (centres undefined)	-1.6	-1.0	-4.2	-1.7	4.0	.	.	.
CNC(C(=O)c1ccccc1)C(OC(C)=O)c1cccc([N+](=O)[O-])c1 (centres undefined)	-0.3	1.2	-3.6	87.7*	-21.6	-10.2	-10.1	.
SMILES	LMPTP block	STEP inh	DNMT1 inh	Scp1 inh	SUMO1 PPI mod	Scp-1 conf	Scp-1 MG ctr	Scp-1 Tm shift	others
CC(C)[N+]12CCC(CC1)C(C(O)(c1ccccc1)c1ccccc1)C2 (centres undefined)	-1.3	-4.3	0.7	98.7*	3.1	87.1*	-11.5	-27.3
CCOC(=O)C1=C(C)c2ccccc2OC1(C(=O)OCC)c1ccccc1 (centres undefined)	-1.4	-3.6	6.8	102.9*	5.6	39.1*	-17.5	-30.9
C[C@H]1COc2cccc(N3CCN(C)CC3)c2S(=O)(=O)N1	-4.8	.	.	.	-4.7	.	.	.
COc1cccc(OP(=O)(Nc2ccccc2)Oc2cccc(OC)c2)c1	2.7	-3.6	-2.9	-11.4	1.1	.	.	.
COc1ccc(Cc2c(O)[nH]c(=S)[nH]c2=O)cc1	-1.5	-5.3	-0.5	53.1*	3.5	-3.5	-0.5	.
O=C(O)c1ccccc1-c1ccc(C=C2C(=O)N(c3ccccc3)C(=S)N(c3ccccc3)C2=O)o1	3.8	4.3	27.7	58.3*	24.0	54.1*	-11.4	1.9
CCOC(=O)c1c(-n2c(C)cc(C=C3C(=O)NC(=S)NC3=O)c2C)sc2c1CCCC2	2.3	3.3	100.4*	8.7	27.9	.	.	.	Beacon interf DR=>99;DNMT1 inh conf=28.6;DNMT1 interf=-8.4
COc1cc2c(cc1OC)-c1c(OC)c(OC)cc3c1[C@H](C2)[N+](C)(C)CC3	0.1	1.5	1.9	54.8*	1.0	12.0	-11.4	.
CCOP(=O)(OCC)C1(O)C(=O)Nc2ccccc21 (centres undefined)	-2.5	-2.5	8.3	-1.2	-6.5	.	.	.
CCCCOc1ccc(C(C)=O)cc1Cc1c(O)[nH]c(=S)[nH]c1=O	-2.2	-2.4	-5.0	0.8	2.5	.	.	.
CCC(C)NC(=O)c1c(N)n(Cc2ccc3c(c2)OCO3)c2nc3ccccc3nc12 (centres undefined)	8.0	-0.1	36.4	-4.8	40.0*	.	.	.
CCN(CC)CCO	0.5	-1.9	-2.3	-3.3	1.5	.	.	.

Source: PubChem BioAssay
